How the values were obtained:
CRY1/CRY2 = settings: cited from earlier work
[1] = test system: Per2::Luc reporter in Cry1 knockout fibroblasts; experiment: Per2::Luc repression assay; type: cell-based, mice; settings: Cry1 knockout cells
How it was run: (§1)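 Mouse fibroblasts carrying a Per2::Luc knock-in reporter (wild type, Cry1/Cry2 double, Cry1 or Cry2 knockout) grown 2 days to confluency in 384-well plates, then given test compound dilution series (final 0.7% DMSO). After 2 days, medium replaced with BrightGlo and luminescence read. Change is relative to DMSO control, n = 3–4 biological samples. IC50 from sigmoidal dose–response fit.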

[2] = test system: Per2::Luc reporter in Cry2 knockout fibroblasts; experiment: Per2::Luc repression assay; type: cell-based, mice; settings: Cry2 knockout cells, compared to wild type
How it was run: as §1

Row | SMILES | CRY isoform selectivity (CRY1/CRY2) | repression of Per2::Luc reporter activity [1] | repression of Per2::Luc reporter activity [2]
1 | CS(=O)(=O)N(Cc1ccco1)CC(O)Cn1c2ccccc2c2ccccc21 (stereo not drawn) [KL001] | does not display a CRY isoform selectivity | less effective than intact cells | 
2 | O=C1NCCN1CC(O)Cn1c2ccc(F)cc2c2cc(F)ccc21 (stereo not drawn) [SHP656] | selective for CRY2 |  | reduced overall repression
3 | O=C1NCCN1C[C@H](O)Cn1c2ccc(F)cc2c2cc(F)ccc21 [SHP1703] | selective for CRY2 |  | reduced overall repression

Reference: PMC12417823 (Neuro-Oncology, 2025)
